AHR activator = AHR activators, primary screen, cell-based, luminescence, luciferase reporter, human. Aryl hydrocarbon receptor (Homo sapiens), P35869. AHR-responsive luciferase reporter cells. activation, % at 5 µM. 2.5% of 320,000 active; in the data active = activation above about 47%;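 note: 0% = vehicle wells and 100% = reference agonist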
Target sequence (P35869 whole entry, looked up): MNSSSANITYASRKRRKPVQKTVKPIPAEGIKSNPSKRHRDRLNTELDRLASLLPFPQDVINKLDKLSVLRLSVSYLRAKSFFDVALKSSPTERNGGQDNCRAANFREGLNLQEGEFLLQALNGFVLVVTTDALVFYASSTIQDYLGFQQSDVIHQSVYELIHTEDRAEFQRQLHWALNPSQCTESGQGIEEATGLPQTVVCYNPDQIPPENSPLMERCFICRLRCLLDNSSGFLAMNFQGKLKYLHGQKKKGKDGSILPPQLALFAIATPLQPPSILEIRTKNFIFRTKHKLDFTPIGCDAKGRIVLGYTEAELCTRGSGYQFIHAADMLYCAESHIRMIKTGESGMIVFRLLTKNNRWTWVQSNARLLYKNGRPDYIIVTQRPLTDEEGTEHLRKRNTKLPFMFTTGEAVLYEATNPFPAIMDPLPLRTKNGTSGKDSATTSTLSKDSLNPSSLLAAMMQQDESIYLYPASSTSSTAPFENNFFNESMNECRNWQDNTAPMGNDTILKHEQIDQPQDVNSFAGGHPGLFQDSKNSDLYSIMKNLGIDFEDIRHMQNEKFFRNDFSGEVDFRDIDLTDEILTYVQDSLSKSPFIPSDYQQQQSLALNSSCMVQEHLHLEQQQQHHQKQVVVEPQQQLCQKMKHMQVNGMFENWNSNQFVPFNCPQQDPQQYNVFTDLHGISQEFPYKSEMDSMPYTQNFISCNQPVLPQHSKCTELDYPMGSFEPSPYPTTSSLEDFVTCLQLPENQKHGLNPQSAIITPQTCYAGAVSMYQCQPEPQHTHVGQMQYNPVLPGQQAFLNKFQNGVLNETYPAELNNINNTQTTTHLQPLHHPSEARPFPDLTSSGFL
STAT3 act-1 = IL-6 driven STAT3 reporter potentiators, primary screen, U3A cells, luciferase, luminescence, MLSCN library; IL-6 STAT3-luciferase reporter; 100% = signal with IL-6 EC80 alone; activation (% of control), % at 5.6 µM; 0.91% of 190,000 active; AID 871, 2007;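 active = activation above the screen-wide mean of compound activation plus 3 SD, cut at about 130% in these data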;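 note: 0% = background luminescence of wells with medium and substrate only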
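Material: STAT3-luciferase reporter U3A cells; Probe or stimulus: IL-6 (33 ng/mL); Incubation: compound pre-incubation 1 h before IL-6, then 6 h stimulation at 37 °C; Technique: luminescence from STAT3-driven luciferase reporter; Evaluation: % activation versus median of IL-6-stimulated wells; Controls: IL-6-only high control.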
ABCB6 inh 2 = ABCB6 transporter inhibitors, primary screen, K562-ABCB6 cells, flow cytometry, MLPCN library; ATP-binding cassette sub-family B member 6 (Homo sapiens), Q9NP58; K562-ABCB6 porphyrin accumulation, 1 h; stronger effect = lower value; fluorescence ratio to DMSO, % at 10 µM; 0.19% of 360,000 active; AID 602162, 2011;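 active = fluorescence ratio to DMSO below 75%, the collection mean minus 3 SD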;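 note: signal is porphyrin accumulated inside mitochondria; 100% equals median channel fluorescence of DMSO control wells; lower ratio means ABCB6 inhibition with less porphyrin fluorescence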
FXN GAA850 act = FXN promoter activators, primary screen, cell-based, luciferase luminescence, HEK293 lucGAA850. HEK293 lucGAA850 FXN promoter luciferase reporter, 24 h; percent of 10 µM SAHA response. activation, % at 6 µM. 0.56% of 360,000 active. AID 540364, 2011;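 active = activation above the average of all compounds screened plus 3 SD, cutoff fixed separately per campaign, cut at about 7.5% in these data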;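 note: 0% = DMSO wells and 100% = 10 µM SAHA wells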
STAT3 act-2 = STAT3 reporter potentiators, retest of hits, confirmation, U3A cells, luciferase, luminescence | shares compounds with STAT3 act-1 | potentiation (% of control), % at 5.7 µM | 64% of 1,200 active | AID 1267, 2008 | IL-6 potentiation; U3A cells lack STAT1; 100 means same as IL-6 alone;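 active = percent activation of the STAT3 luciferase reporter above a set limit taken from the earlier primary screen, cut at about 130% in these data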;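 note: 0% = background signal of medium plus substrate and 100% = median of IL-6 with DMSO wells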
NFkB act 2 = NF-kB reporter activators in human cells, counter-screen for STAT3 activator project; shares compounds with STAT3 act-1; NF-kappaB reporter activation; activation (% of control), % at 5.7 µM; 11% of 1,200 active; in the data active = activation above about 120%;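 note: reporter induced by TNF-alpha stimulation; 100% = median of stimulated DMSO wells and 0% = no signal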
STAT1 act = STAT1 reporter activators, IFN-gamma induced, counter-screen for STAT3 activator project, cell-based, NIH 3T3, luciferase luminescence; NIH 3T3 STAT1-luciferase reporter; 13% of 1,200 active; activation (% of control), % at 5.7 µM; AID 1318, 2008; shares compounds with STAT3 act-1;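 active = activation above the solvent-only control well mean plus 3 SD, set per screening run, cut at about 120% in these data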;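 note: 100% = IFN-gamma with DMSO median signal so 100% means no change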
Starred values were filed as active, the others as inactive; nt = not tested or not shown. Sampled rows, rich in hits. Any-hit rate of the full collection: about 3.3%.

SMILES	AHR activator	STAT3 act-1	ABCB6 inh 2	FXN GAA850 act	STAT3 act-2	NFkB act 2	STAT1 act
Cc1cccc(C2c3[nH]c4ccccc4c3CCN2C(=O)Cc2n[nH]c(C)n2)n1 (stereo not drawn)	8.1	137.0*	101.0	2.2	138.6*	100.0	93.5
CC(=O)N1CCC(=NNc2nc3ccccc3[nH]2)CC1	62.6*	143.3*	94.0	4.9	143.8*	112.0	110.3
Cn1nc([N+](=O)[O-])nc1Oc1ccccc1N	3.8	110.7	89.0	0.9	nt	nt	nt
COc1ccccc1/C=N/N(C(C)=O)c1nc(-c2ccc(F)cc2)cs1	55.9*	194.2*	98.0	0.7	185.2*	125.7*	150.1*
CCN(CC)S(=O)(=O)c1cc(NC(=O)C(C)N2CCc3ccccc32)ccc1C (stereo not drawn)	10.1	142.0*	115.0	-0.8	141.2*	106.7	105.2
O=C(CN1CCCC1)Nc1ccc(-c2nc3cc(NC(=O)CN4CCCC4)ccc3o2)cc1	-0.8	150.5*	91.0	-2.1	138.1*	130.2*	161.1*
COCCSc1ccccc1C(=O)Nc1ccc2c(c1)OCO2	19.3	95.4	100.0	0.1	nt	nt	nt
CCOc1ccc2ccccc2c1CNCCc1ccc(S(N)(=O)=O)cc1	nt	nt	87.0	0.4	nt	nt	nt
O=C(O)c1ccc(NS(=O)(=O)c2cc(Cl)ccc2Cl)cc1O	2.8	99.9	102.0	2.0	nt	nt	nt
COC(=O)c1c(C)[nH]c(C(=O)CN2CCOCC2)c1C	1.4	138.9*	94.0	1.8	137.6*	107.7	98.5
CC(=O)c1ccc(NC(=O)C2CCCN2S(=O)(=O)c2ccc(F)cc2)cc1 (stereo not drawn)	-0.8	92.7	100.0	1.6	nt	nt	nt
O=C1c2cccc3cccc(c23)C(=O)N1CCc1ccccc1	52.5*	147.4*	103.0	5.8	192.6*	125.0*	128.8*
Cc1cccc(NC(=S)NC(=O)c2cccs2)n1	24.1	140.6*	99.0	3.3	137.9*	117.2	119.2
COC(=O)C(NC=O)C(O)(Cc1ccccc1)C(F)(F)F (stereo not drawn)	18.9	158.2*	87.0	2.6	151.6*	106.2	101.3
O=C(CSc1nnc(SCc2ccc(Cl)cc2)s1)N/N=C/c1c[nH]c2ccccc12	25.7	105.5	96.0	0.5	nt	nt	nt
c1ccc(COc2ccc3nocc3c2)cc1	-3.2	nt	96.0	4.8	nt	nt	nt
CSc1nc2sc3c(c2c(=O)n1C)CCC3	0.1	nt	98.0	2.9	nt	nt	nt
O=C(NCCn1cccc1)c1cccc2ccccc12	8.4	91.6	101.0	0.4	nt	nt	nt
COc1ccc(C2CCCN2C(=S)Nc2cccc(Cl)c2C)cc1OC (stereo not drawn)	-0.4	97.4	101.0	1.3	nt	nt	nt
COc1ccc(COc2cc(-c3cccc(OC)c3)nc3ccc(NC(=O)c4ccc(N(C)C)cc4)cc23)cc1	14.1	136.2*	90.0	-2.2	91.6	98.7	103.7
O=c1c2cccc(Cl)c2nc2n1Cc1ccccc1-2	20.8	nt	100.0	0.9	nt	nt	nt
O=C(N/N=C/c1cn(-c2ccccc2)nc1-c1cc2ccccc2o1)c1cccnc1	51.4*	158.6*	88.0	6.7	179.0*	138.4*	204.2*
CSc1nc(O)c(/C=C2\C=Nc3ccccc32)[nH]1	76.0*	138.4*	98.0	4.7	146.1*	112.4	123.1*
CCOc1ccc(NC(=O)c2ccccc2NC(=O)CN(C)CC(=O)Nc2ccc(C)cc2)cc1	3.8	148.7*	107.0	-0.2	119.1	108.1	120.0
COc1ccc(Cl)cc1NC(=O)c1[nH]nc(OC)c1[N+](=O)[O-]	20.1	143.8*	99.0	3.3	139.7*	96.0	94.8
NS(=O)(=O)c1ccc(NC(=O)CSc2nc3c(c(=O)[nH]2)CCCC3)cc1	0.8	nt	105.0	0.7	nt	nt	nt

Bioassay records as filed in PubChem BioAssay.
